Experimental data as given in ChEMBL document CHEMBL1124149 (1988).
≈ marks a conversion by molar mass, not a printed value.

System: Vaccinia virus
Test: In vitro minimum inhibitory concentration to inhibit VV-induced cytopathogenicity in PRK cells by 50%
Format: functional
Conditions: Orthopoxvirus vaccinia
Method in brief: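 Antiviral read-out was virus-induced cytopathogenicity in primary rabbit kidney (PRK) cell cultures. The value is the compound concentration needed to reduce cytopathogenicity by 50%.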

Row | SMILES | MIC [µg/mL]
1 | Cn1c(N)nc2c(ncn2COCCO)c1=O | > 400
2 | Cc1cn2c([O-])c3c(nc2n1)[n+](COCCO)cn3C | > 400
3 | Cc1cn2c(O)c3ncn(COCCO)c3nc2n1 | > 400
4 | Cc1cn2c(=O)c3ncn(COCCO)c3nc2n1C | > 400
5 | CNc1nc(O)c2ncn(COCCO)c2n1 | > 400
6 | Cn1c[n+](COCCO)c2nc(N)nc([O-])c21.O=S(=O)(O)O | > 400
7 | Nc1nc2c(ncn2COCCO)c(=O)[nH]1 [ACYCLOVIR] | 150 (≈ 666 µM)
